Source: PubChem BioAssay (several laboratories)
Only some compounds are listed: those with a hit (about 2.5% of all), similar ones and a draw of the others.
SMARCA2 act = activators of SMARCA2 function; activation, % at 9.1 µM; AID 652017; MG213 cells, MMTV-luciferase reporter, dexamethasone, overnight; 370,000 tested, 1% active; in the data active = activation above about 7.8%
Vif inh = inhibitors of HIV Vif; HEK293T cells, Vif self-association by quenched fluorescence, imaging, 24 h; inhibition, % at 7.49 µM; 340,000 tested, 0.35% active; in the data active = inhibition above about 50%, passing the limit was not always enough
SR-BI DiI inh = mouse SR-BI HDL lipid transfer inhibition; ldlA[mSR-BI] CHO cells, DiI-HDL uptake fluorescence, 3 h; inhibition, % at 12.5 µM; 320,000 tested, 0.96% active; AID 488896;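 active = mean replicate inhibition of at least 70% and a set share of replicates each scoring 70 or more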
Target sequence (Q61009 whole entry, looked up): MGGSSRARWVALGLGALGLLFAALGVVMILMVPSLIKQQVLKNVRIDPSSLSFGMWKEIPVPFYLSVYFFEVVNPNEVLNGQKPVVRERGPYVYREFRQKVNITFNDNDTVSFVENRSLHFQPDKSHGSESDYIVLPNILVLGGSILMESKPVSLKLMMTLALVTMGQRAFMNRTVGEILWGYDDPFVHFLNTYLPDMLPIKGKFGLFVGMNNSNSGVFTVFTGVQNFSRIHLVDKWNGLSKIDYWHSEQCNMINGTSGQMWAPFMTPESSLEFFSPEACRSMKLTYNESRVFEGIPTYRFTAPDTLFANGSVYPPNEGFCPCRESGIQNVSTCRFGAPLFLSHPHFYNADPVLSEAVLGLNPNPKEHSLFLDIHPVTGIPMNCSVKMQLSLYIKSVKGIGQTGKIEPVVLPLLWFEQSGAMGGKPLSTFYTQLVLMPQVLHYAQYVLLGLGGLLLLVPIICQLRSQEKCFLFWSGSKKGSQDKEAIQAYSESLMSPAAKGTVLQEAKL
SR-BI DiI-HDL act = activators of SR-BI mediated HDL lipid uptake | CHO ldlA[mSR-BI] cells, DiI-HDL uptake fluorescence, 3 h; 100 = double the neutral-control signal | activation, % at 12.5 µM | 320,000 tested, 0.096% active | AID 504775;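 active = mean replicate activation of at least 60% and every replicate at or above 60%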
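material = CHO ldlA[mSR-BI] cells | medium = Ham's F12 with 0.5% BSA, HEPES 25 mM, pH 7.4 | reagent = fluorescent DiI-HDL, 10 µg/mL final | compound dosing = single-point compound dose | incubation = 3 h, 37 °C | measured by = bottom-read fluorescence, 550/595 nm | measure = HDL uptake via cellular fluorescence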
TAG inh = triacylglycerol accumulation inhibition; H9c2 cells, Nile Red lipid (TAG) fluorescence; cells loaded with 200 µM oleic acid; inhibition, % at 12.5 µM; 230,000 tested, 0.66% active; AID 651582;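 active = pattern-corrected inhibition of lipid staining of at least 50% with the nuclear-stain viability signal not falling by more than 50%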
SMARCA2 conf = confirmation of SMARCA2 (BRM) function activators. activation, % at 9.1 µM. shares compounds with SMARCA2 act. AID 652260. MG213 cells, MMTV-luciferase with dexamethasone, luminescence, overnight; MG213 cells expressing E1A, Rb sequestered; DMSO wells 0%, reference activator 100%. 3,500 tested, 30% active;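 active = activation above its plate's cutoff, the mean activation of tested wells plus 3 SD, cut at about 7.9% in these data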
GAL4-VP16 Luc = counter-screen for SMARCA2 activators: GAL4-VP16 luciferase reporter activation. 3,500 tested, 41% active. activation, % at 9.1 µM. HEK293 GAL4-VP16 pG5luc reporter, luciferase luminescence; scaled: DMSO wells 0%, SAHA wells 100%. shares compounds with SMARCA2 act. AID 686939;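 active = activation above the solvent-only control well mean plus 3 SD, averaged across control plates, cut at about 5.2% in these data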
A number is an active result.

`CC1(C(=O)Nc2ccc3c(c2)OCCO3)CN(S(C)(=O)=O)CC(=O)N1CCCN1CCOCC1` (stereo not given) gave SMARCA2 act inactive.
For N#Cc1c(NC(=O)CSc2nnc(-c3ccccc3)o2)sc2c1CCCC2 the results were Vif inh inactive, SR-BI DiI inh inactive and SR-BI DiI-HDL act inactive.
Screening Cc1cc(N2CCN(C(=O)OC(C)(C)C)C[C@@H]2C)ccc1Br returned SMARCA2 act inactive.
`Cc1ccc2c(c1)-c1c(cnn1CC(=O)NCCc1ccc(Cl)cc1)CO2` gave SMARCA2 act inactive.
For Nc1nc2ncccc2cc1C(=O)c1c[nH]c2ccccc12 the results were SMARCA2 act inactive.
`COc1cc2cnc(-c3ccccc3)c(-c3cc(OC)c(OC)c(OC)c3)c2cc1OC` gave SMARCA2 act inactive, Vif inh inactive, SR-BI DiI inh inactive and SR-BI DiI-HDL act inactive.
Screening COc1ccc(C(=O)C=Cc2cccs2)c(O)c1 returned SMARCA2 act 8.2, Vif inh inactive, SR-BI DiI inh inactive, SR-BI DiI-HDL act inactive, TAG inh inactive, SMARCA2 conf inactive and GAL4-VP16 Luc 5.7.
COC(=O)C1=C(C)N(C)C(=NCc2ccccc2C(F)(F)F)NC1CCc1ccccc1 (stereo not given) was read as SMARCA2 act inactive.
For COc1ccc(-n2c(COc3ccc(Cl)cc3)nnc2SCC(=O)Nc2ccc(Oc3ccccc3)cc2)cc1 the results were SMARCA2 act inactive.
Screening O=C(Nc1c(-c2ccccc2)nc2ncccn12)c1ccc(F)cc1 returned SMARCA2 act inactive.
Cc1sc(NC(=O)c2ccc(Cl)s2)c(C(N)=O)c1C was read as SMARCA2 act inactive, Vif inh inactive, SR-BI DiI inh inactive and SR-BI DiI-HDL act inactive.
Screening O=C1c2ccccc2-c2cc(Br)ccc2NC1O (stereo not given) returned SMARCA2 act inactive, Vif inh inconclusive and TAG inh inactive.
COc1ccc(C(=O)OCC(N)=O)cc1[N+](=O)[O-] was read as SMARCA2 act 11, Vif inh inactive, SR-BI DiI inh inactive, SR-BI DiI-HDL act inactive, SMARCA2 conf inactive and GAL4-VP16 Luc inactive.
`O=C(C(=O)N1CCN(S(=O)(=O)c2ccc(C(F)(F)F)cc2)CC1)c1cccc(C(F)(F)F)c1` gave SMARCA2 act inactive.
For O=C(CN(c1cccc([N+](=O)[O-])c1)S(=O)(=O)c1ccccc1)N(Cc1ccccc1)Cc1ccccc1 the results were SMARCA2 act 9.9, SR-BI DiI inh inactive, SR-BI DiI-HDL act inactive, SMARCA2 conf inactive and GAL4-VP16 Luc inactive.
`CN(C)CCN(C(=O)c1ccc2ccccc2c1)c1nc2cc3c(cc2s1)OCO3` gave SMARCA2 act 11, Vif inh inactive, TAG inh inactive, SMARCA2 conf inactive and GAL4-VP16 Luc inactive.
`COC(=O)[C@]12C[C@H](CC(=O)NCCC(C)C)C(=O)N(Cc3ccccc3)C1=C[C@H](C(C)(C)C)O[C@@H]2C` gave SMARCA2 act inactive.
Screening O=C(Nc1c(C(=O)Nc2ccccc2)cnn1-c1ccccc1)c1ccco1 returned SMARCA2 act 9.8, Vif inh inactive, SR-BI DiI inh inactive, SR-BI DiI-HDL act inactive, SMARCA2 conf inactive and GAL4-VP16 Luc inactive.
Screening O=C(Nc1ccc(N2CCCCCC2)cc1)c1ccccc1Cl returned SMARCA2 act 8.0, Vif inh inactive, SR-BI DiI inh inactive, SR-BI DiI-HDL act inactive, TAG inh inactive, SMARCA2 conf inactive and GAL4-VP16 Luc 8.0.
Screening O=C(/C=C/c1ccc(Br)cc1)c1ccc(NC2=NCCCS2)cc1 returned SMARCA2 act 25.0, Vif inh inactive, SR-BI DiI inh inactive, SR-BI DiI-HDL act inactive, SMARCA2 conf 11.5 and GAL4-VP16 Luc inactive.
Screening COc1cc(/C=C2/SC(=Nc3ccc(O)cc3)NC2=O)cc(OC)c1O returned SMARCA2 act 8.9, Vif inh inactive, SR-BI DiI inh inactive, SR-BI DiI-HDL act inactive, TAG inh inactive, SMARCA2 conf inactive and GAL4-VP16 Luc inactive.
`CCc1ccc(NC(=O)c2n[nH]c(=O)c3ccccc23)cc1` gave SMARCA2 act 8.6, Vif inh inactive, TAG inh inactive, SMARCA2 conf inactive and GAL4-VP16 Luc 6.3.
For CCCn1nnc(NC(=O)c2ccc(Cl)cc2Cl)n1 the results were SMARCA2 act 14.3, Vif inh inactive, SR-BI DiI inh inactive, SR-BI DiI-HDL act inactive, TAG inh inactive, SMARCA2 conf inactive and GAL4-VP16 Luc 7.8.
For O=C(Nc1ccccc1C(=O)NCc1ccccc1)C1=CSCCO1 the results were SMARCA2 act 12, Vif inh inactive, SR-BI DiI inh inactive, SR-BI DiI-HDL act inactive, SMARCA2 conf inactive and GAL4-VP16 Luc inactive.
For COC(=O)Nc1ccc2ncn(C)c(=O)c2c1 the results were SMARCA2 act 9.9, Vif inh inactive, SR-BI DiI inh inactive, SR-BI DiI-HDL act inactive, TAG inh inactive, SMARCA2 conf inactive and GAL4-VP16 Luc inactive.
For CCN1C(=O)[C@@H]2[C@@H](c3ccc(-c4ccc(OC)cc4)c(OC)c3)N3CCCC[C@@]3(C(=O)OC)[C@@H]2C1=O the results were SMARCA2 act inactive, Vif inh inactive, SR-BI DiI inh inactive, SR-BI DiI-HDL act inactive and TAG inh inactive.
For CC(C)C(Cl)=NOC(=O)Nc1ccc(S(N)(=O)=O)cc1 the results were SMARCA2 act 47, Vif inh inactive, SR-BI DiI inh inactive, SR-BI DiI-HDL act inactive, TAG inh inactive, SMARCA2 conf inactive and GAL4-VP16 Luc inactive.
COC(=O)[C@]12C[C@H](CC(=O)NCc3ccccc3)C(=O)N(CCC3=CCCCC3)C1=C[C@H](C1CCCC1)O[C@@H]2C was read as SMARCA2 act inactive.
`CC1CCCN(C(=O)c2ccc3c(c2)OCCO3)C1` (stereo not given) gave SMARCA2 act 9.9, Vif inh inactive, SR-BI DiI inh inactive, SR-BI DiI-HDL act inactive, TAG inh inactive, SMARCA2 conf inactive and GAL4-VP16 Luc 5.5.
Screening Cc1[nH]c2ccccc2c1CCNC(=O)c1ccc2c(c1[N+](=O)[O-])C(=O)c1ccccc1C2=O returned SMARCA2 act inactive, Vif inh inactive, SR-BI DiI inh inactive, SR-BI DiI-HDL act inactive and TAG inh inactive.
